ChEMBL document CHEMBL1255207, “Pyrazolobenzodiazepines: part I. Synthesis and SAR of a potent class of kinase inhibitors” (Bioorg Med Chem Lett, 2010)
Calls of active or inactive are those of the source. No cut-off for these calls is given here.

Assays:
[1] = target: Cyclin-dependent kinase 2/cyclin E (Homo sapiens, UniProt P24941); experiment: Inhibition of CDK2-cyclin E; assay type: protein-complex assay
How it was run: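 CDK2 was paired with cyclin E1. IC50 came from at least two replicates at each concentration.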

[2] = system: SW480; experiment: Cytotoxicity against human SW480 cells by MTT assay; assay type: functional, cell-based
How it was run: (§1)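 Antiproliferative IC50 was measured in human tumor lines: H460a (lung), HCT116, RKO and SW480 (colon), and MDA-MB435 (breast). Values are the mean of duplicate wells.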

[3] = system: CDK1-cyclin B (Homo sapiens); experiment: Inhibition of CDK1-cyclin B
[4] = target: CDK4-cyclin D1 (Homo sapiens); experiment: Inhibition of CDK4-cyclin D1
[5] = target: Focal adhesion kinase 1 (Homo sapiens, UniProt Q05397); experiment: Inhibition of FAK
[6] = target: Vascular endothelial growth factor receptor 2 (Homo sapiens, UniProt P35968); experiment: Inhibition of KDR
[7] = Inhibition of PDGFR
[8] = Inhibition of FGFR
[9] = target: CDK4-cyclin D1 (Homo sapiens); experiment: Inhibition of CDK4/Cyclin D1
[10] = target: Epidermal growth factor receptor (Homo sapiens, UniProt P00533); experiment: Inhibition of EGFR
[11] = target: CDK1-cyclin A1 (Homo sapiens); experiment: Inhibition of CDK1-cyclin A1
[12] = target: Proto-oncogene tyrosine-protein kinase Src (Homo sapiens, UniProt P12931); experiment: Inhibition of Src
[13] = system: NCI-H460; experiment: Antitumor activity against human H460 cells xenografted in mouse assessed as inhibition of tumor growth administered as po bid for 20 days; assay type: functional, organism-based
[14] = system: Mus musculus; experiment: Toxicity in human SW480 cells xenografted mouse assessed as body weight gain at 0.78 to 3.125 mg/kg, po bid for 20 days; assay type: organism-based; parameters: dose 0.78-3.125 mg/kg, route oral; conditions: in vivo, 480 h
How it was run: (§2)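 SW480 tumor-bearing nude mice dosed per os by gavage (0.2 ml/animal) twice daily for 20 days at 3.125, 1.56 and 0.78 mg/kg, with vehicle b.i.d. control. Tumor growth was followed over days post-implant and expressed as %T/C and % inhibition, with p values. Body weight change was tracked over the study.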

[15] = system: SW480; experiment: Antitumor activity against human SW480 cells xenografted in mouse assessed as inhibition of tumor growth at 3.125 mg/kg, po bid for 20 days; assay type: functional; conditions: SW480, 480 h; how it was run: as §2
[16] = system: LOX; experiment: Antitumor activity against human LOX cells xenografted in mouse assessed as inhibition of tumor growth administered as po bid for 20 days; assay type: functional, organism-based
[17] = system: RKO; experiment: Cytotoxicity against human RKO cells by MTT assay; assay type: functional, cell-based; how it was run: as §1
[18] = system: LoVo; experiment: Antitumor activity against human LoVo cells xenografted in mouse assessed as inhibition of tumor growth administered as po bid for 20 days; assay type: functional, organism-based
[19] = system: SW480; experiment: Antitumor activity against human SW480 cells xenografted in mouse assessed as inhibition of tumor growth at 1.56 mg/kg, po bid for 20 days; assay type: functional; conditions: SW480, 480 h; how it was run: as §2
[20] = system: Mus musculus; experiment: Toxicity in human SW480 cells xenografted mouse assessed as overt signs at 0.78 to 3.125 mg/kg, po bid for 20 days; assay type: organism-based; parameters: dose 0.78-3.125 mg/kg, route oral; conditions: in vivo, 480 h
How it was run: (§3)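 SW480 tumour-bearing nude mice were dosed by oral gavage (0.2 ml/animal) at 3.125, 1.56 or 0.78 mg/kg b.i.d. for 20 days, against a vehicle b.i.d. group. Animals were watched for drug-related toxicity, with body weight and tumour growth followed over days after tumour cell implant.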

[21] = system: NCI-H460; experiment: Cytotoxicity against human H460a cells by MTT assay; assay type: functional, cell-based; how it was run: as §1
[22] = system: HCT-116; experiment: Cytotoxicity against human HCT116 cells by MTT assay; assay type: functional, cell-based; how it was run: as §1
[23] = system: Mus musculus; experiment: Toxicity in human SW480 cells xenografted mouse assessed as mortality at 0.78 to 3.125 mg/kg, po bid for 20 days; assay type: organism-based; parameters: dose 0.78-3.125 mg/kg, route oral; conditions: in vivo, 480 h; how it was run: as §3
[24] = system: A549; experiment: Antitumor activity against human A549 cells xenografted in mouse assessed as inhibition of tumor growth administered as po bid for 20 days; assay type: functional, organism-based
[25] = system: MDA-MB-435; experiment: Cytotoxicity against human MDA-MB-435 cells by MTT assay; assay type: functional, cell-based; how it was run: as §1

Focal adhesion kinase 1, sequence (Q05397 whole entry): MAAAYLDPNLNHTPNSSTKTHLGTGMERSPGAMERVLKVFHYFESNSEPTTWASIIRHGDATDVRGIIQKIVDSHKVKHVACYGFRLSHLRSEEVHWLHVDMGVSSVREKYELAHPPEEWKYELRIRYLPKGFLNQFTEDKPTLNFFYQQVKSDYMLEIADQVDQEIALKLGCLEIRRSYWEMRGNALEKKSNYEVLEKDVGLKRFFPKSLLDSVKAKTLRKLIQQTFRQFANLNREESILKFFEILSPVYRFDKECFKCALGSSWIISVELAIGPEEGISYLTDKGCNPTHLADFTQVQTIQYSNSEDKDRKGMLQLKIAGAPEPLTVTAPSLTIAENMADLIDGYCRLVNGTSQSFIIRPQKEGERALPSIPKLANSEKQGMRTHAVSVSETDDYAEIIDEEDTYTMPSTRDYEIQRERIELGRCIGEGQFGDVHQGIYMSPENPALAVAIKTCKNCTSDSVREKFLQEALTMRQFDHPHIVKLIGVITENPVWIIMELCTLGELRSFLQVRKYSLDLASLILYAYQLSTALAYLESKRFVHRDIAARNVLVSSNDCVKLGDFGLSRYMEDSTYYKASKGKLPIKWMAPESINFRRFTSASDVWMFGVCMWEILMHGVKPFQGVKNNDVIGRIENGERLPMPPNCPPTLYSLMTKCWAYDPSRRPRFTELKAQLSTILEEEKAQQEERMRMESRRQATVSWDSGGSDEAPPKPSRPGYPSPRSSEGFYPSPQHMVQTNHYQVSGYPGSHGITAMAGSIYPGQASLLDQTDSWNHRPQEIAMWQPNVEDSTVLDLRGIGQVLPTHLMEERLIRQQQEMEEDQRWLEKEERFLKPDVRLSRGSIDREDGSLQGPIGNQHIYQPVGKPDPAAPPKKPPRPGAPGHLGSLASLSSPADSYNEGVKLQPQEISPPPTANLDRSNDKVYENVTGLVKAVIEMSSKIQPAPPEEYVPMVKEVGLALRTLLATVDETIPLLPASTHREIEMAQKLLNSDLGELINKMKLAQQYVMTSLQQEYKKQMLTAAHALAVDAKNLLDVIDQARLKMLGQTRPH
Proto-oncogene tyrosine-protein kinase Src, sequence (P12931 2-536 limits assumed): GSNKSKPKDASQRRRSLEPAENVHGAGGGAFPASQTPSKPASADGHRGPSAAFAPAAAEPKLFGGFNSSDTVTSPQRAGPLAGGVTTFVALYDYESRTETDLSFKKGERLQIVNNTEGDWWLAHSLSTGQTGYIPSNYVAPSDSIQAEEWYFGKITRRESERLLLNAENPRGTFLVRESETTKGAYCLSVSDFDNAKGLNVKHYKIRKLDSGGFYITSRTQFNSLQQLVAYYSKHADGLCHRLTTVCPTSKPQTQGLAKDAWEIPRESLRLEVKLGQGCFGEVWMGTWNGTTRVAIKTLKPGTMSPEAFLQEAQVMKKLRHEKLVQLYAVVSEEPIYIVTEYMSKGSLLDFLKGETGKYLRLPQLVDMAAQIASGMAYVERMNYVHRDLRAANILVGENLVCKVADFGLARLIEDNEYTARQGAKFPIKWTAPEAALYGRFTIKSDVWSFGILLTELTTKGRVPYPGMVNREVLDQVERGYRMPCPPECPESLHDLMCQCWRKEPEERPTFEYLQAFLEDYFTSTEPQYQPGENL
Epidermal growth factor receptor, sequence (P00533 whole entry): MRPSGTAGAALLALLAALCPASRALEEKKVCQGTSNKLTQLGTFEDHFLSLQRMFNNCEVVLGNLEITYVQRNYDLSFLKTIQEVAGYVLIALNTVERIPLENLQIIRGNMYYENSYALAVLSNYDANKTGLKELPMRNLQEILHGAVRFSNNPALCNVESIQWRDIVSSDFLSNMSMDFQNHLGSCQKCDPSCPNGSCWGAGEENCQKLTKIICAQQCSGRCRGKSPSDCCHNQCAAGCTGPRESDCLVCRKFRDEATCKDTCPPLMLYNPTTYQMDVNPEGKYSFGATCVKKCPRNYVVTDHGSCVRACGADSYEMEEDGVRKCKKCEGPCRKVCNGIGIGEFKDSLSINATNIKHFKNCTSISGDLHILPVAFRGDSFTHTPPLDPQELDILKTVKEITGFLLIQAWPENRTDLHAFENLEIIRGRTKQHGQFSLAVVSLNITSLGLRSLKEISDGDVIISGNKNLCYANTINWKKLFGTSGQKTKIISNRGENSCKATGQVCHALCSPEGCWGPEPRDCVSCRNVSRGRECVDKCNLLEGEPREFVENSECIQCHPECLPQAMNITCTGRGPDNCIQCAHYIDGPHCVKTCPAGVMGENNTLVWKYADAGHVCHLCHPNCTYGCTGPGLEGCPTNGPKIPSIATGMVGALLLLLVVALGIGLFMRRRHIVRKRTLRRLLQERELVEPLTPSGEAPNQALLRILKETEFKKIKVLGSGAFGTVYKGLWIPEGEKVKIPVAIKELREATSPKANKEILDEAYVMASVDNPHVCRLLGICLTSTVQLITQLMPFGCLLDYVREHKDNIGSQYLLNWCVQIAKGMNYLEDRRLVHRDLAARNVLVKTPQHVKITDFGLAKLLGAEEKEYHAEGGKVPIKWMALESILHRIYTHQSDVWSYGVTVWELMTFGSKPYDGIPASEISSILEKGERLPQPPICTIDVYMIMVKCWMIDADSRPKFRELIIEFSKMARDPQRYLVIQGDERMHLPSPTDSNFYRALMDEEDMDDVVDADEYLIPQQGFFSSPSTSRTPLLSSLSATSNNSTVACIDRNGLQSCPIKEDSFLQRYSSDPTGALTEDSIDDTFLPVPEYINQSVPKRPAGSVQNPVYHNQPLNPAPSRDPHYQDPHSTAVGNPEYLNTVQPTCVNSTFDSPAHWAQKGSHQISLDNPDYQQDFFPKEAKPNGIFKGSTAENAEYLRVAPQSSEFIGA
Vascular endothelial growth factor receptor 2, sequence (P35968 whole entry): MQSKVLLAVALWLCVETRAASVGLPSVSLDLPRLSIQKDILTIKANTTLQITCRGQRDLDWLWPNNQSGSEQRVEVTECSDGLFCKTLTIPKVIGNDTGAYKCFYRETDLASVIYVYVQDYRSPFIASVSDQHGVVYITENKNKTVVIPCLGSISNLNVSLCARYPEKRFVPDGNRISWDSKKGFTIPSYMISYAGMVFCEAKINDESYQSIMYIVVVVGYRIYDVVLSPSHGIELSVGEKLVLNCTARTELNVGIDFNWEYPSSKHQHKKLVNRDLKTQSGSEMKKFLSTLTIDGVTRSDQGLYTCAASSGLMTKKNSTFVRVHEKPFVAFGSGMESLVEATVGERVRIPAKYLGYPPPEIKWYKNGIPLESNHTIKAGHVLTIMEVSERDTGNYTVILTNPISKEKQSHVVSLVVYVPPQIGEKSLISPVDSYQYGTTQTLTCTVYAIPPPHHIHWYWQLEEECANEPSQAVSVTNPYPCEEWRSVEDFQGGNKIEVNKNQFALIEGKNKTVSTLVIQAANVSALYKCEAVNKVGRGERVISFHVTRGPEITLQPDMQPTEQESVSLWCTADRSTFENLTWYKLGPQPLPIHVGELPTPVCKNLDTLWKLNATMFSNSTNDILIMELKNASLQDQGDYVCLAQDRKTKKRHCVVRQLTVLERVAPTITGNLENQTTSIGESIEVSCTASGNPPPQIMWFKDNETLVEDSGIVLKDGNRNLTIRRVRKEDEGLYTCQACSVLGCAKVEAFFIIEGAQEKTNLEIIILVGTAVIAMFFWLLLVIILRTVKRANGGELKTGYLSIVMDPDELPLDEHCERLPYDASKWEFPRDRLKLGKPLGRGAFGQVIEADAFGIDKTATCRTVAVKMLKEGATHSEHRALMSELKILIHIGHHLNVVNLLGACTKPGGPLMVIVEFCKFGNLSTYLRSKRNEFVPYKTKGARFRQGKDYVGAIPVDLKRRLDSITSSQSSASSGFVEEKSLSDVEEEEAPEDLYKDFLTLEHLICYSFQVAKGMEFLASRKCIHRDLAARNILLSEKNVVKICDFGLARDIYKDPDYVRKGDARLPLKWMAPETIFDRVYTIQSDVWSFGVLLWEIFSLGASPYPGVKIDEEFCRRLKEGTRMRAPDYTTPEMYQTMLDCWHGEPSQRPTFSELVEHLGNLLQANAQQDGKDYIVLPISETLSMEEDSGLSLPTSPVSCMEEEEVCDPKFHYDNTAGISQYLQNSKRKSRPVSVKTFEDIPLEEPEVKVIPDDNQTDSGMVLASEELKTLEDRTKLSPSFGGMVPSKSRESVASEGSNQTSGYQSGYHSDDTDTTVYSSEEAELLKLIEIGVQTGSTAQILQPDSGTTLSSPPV

`Cc1[nH]nc2c1N=C(c1ccccc1F)c1ccccc1N2` showed an IC50 [1] of 0.064 µM and an IC50 [2] of 0.4 µM.

Compound `Nc1n[nH]c2nc(-c3cccs3)cc(C(F)(F)F)c12` has an IC50 [3] of 10 µM, an IC50 [1] of 2 µM and an IC50 [4] of over 30 µM. The IC50 [2] was 6 µM.

Work on `O=[N+]([O-])c1ccc2c(c1)C(c1ccccc1Cl)=Nc1c(n[nH]c1CO)N2` yielded an IC50 [1] of 0.238 µM and an IC50 [2] of 0.24 µM.

Compound `N#Cc1ccc2c(c1)C(c1ccccc1F)=Nc1c[nH]nc1N2` has an IC50 [5] of 1.2 µM, an IC50 [6] of 0.039 µM and an IC50 [7] of 0.051 µM. It also gave an IC50 [8] of 0.067 µM, an IC50 [1] of 0.016 µM and an IC50 [9] of 0.52 µM. The IC50 [10] was 10.9 µM, the IC50 [11] was 0.139 µM and the IC50 [12] was 5.4 µM. For the same compound, the IC50 [2] was 0.11 µM.

Compound `Cc1[nH]nc2c1N=C(c1ccccc1Cl)c1cc([N+](=O)[O-])ccc1N2` has an IC50 [5] of 6.9 µM, an IC50 [6] of 0.072 µM and an IC50 [7] of 0.083 µM. The IC50 [8] was 0.1 µM, the IC50 [1] was 0.035 µM and the IC50 [10] was over 10 µM. The IC50 [12] was over 60 µM and the IC50 [2] was 0.16 µM.

In the case of `Nc1ccc2c(c1)C(c1ccccc1Cl)=Nc1c[nH]nc1N2`, the inhibition [13] is reported as “Active”, the Activity [14] is reported as 9% and the inhibition in vivo at 3.125 mg/kg [15] is reported as 93%. The IC50 [5] was 0.15 µM, the IC50 [6] was 0.034 µM and the inhibition [16] was “Active”. For the same compound, the IC50 [17] was 0.31 µM, the inhibition [18] was “Active” and the inhibition in vivo at 1.56 mg/kg [19] was 70%. The IC50 [7] was 0.015 µM, the Activity [20] was “Non-toxic” and the IC50 [8] was 0.05 µM. It also gave an IC50 [1] of 0.088 µM, an IC50 [21] of 1.07 µM and an IC50 [10] of 0.989 µM. For the same compound, the IC50 [22] was 1.02 µM, the Activity [23] was “Non-toxic” and the IC50 [12] was 1.84 µM. The inhibition [24] was “Active”, the IC50 [2] was 0.5 µM and the IC50 [25] was 0.95 µM.

`Cc1[nH]nc2c1N=C(c1ccccc1Cl)c1ccccc1N2` showed an IC50 [1] of 0.105 µM and an IC50 [2] of 3.8 µM.

`O=[N+]([O-])c1ccc2c(c1)C(c1ccccc1Cl)=Nc1c(n[nH]c1-c1cccnc1)N2` gave an IC50 [1] of 0.3 µM and an IC50 [2] of 26 µM.

`O=[N+]([O-])c1ccc2c(c1)C(c1ccccc1Cl)=Nc1c(n[nH]c1-c1ccncc1)N2` gave an IC50 [1] of 0.05 µM and an IC50 [2] of 12 µM.

Compound `Cc1[nH]nc2c1N=C(c1ccccc1)c1ccccc1N2` has an IC50 [1] of 0.115 µM and an IC50 [2] of 1.5 µM.

For `O=[N+]([O-])c1ccc2c(c1)C(c1ccccc1Cl)=Nc1c(n[nH]c1C(F)(F)F)N2`, the IC50 [1] was 0.232 µM.

For `O=[N+]([O-])c1ccc2c(c1)C(c1ccccc1Cl)=Nc1c(n[nH]c1-c1ccc[nH]1)N2`, the IC50 [1] was 0.02 µM and the IC50 [2] was 5.3 µM.

With `CC(C)c1[nH]nc2c1N=C(c1ccccc1Cl)c1cc([N+](=O)[O-])ccc1N2` the IC50 [1] was 0.01 µM and the IC50 [2] was 0.64 µM.

Compound `O=[N+]([O-])c1ccc2c(c1)C(c1ccccc1Cl)=Nc1c(n[nH]c1-c1ccccc1)N2` has an IC50 [1] of 0.21 µM and an IC50 [2] of 18 µM.

Work on `Cc1[nH]nc2c1N=C(c1ccccc1F)c1cc(F)ccc1N2` yielded an IC50 [1] of 0.04 µM and an IC50 [2] of 0.7 µM.

With `NC(=O)c1[nH]nc2c1N=C(c1ccccc1Cl)c1cc([N+](=O)[O-])ccc1N2` the IC50 [1] was 0.258 µM.

In the case of `Cc1[nH]nc2c1N=C(c1ccccc1)c1cc(F)ccc1N2`, the IC50 [1] is reported as 0.093 µM and the IC50 [2] is reported as 2.2 µM.

For `CC(=O)Nc1ccc2c(c1)C(c1ccccc1Cl)=Nc1c[nH]nc1N2`, the IC50 [5] was 0.18 µM, the IC50 [6] was 0.033 µM and the IC50 [17] was 0.793 µM. For the same compound, the IC50 [7] was 0.023 µM, the IC50 [8] was 0.045 µM and the IC50 [1] was 0.038 µM. It also gave an IC50 [21] of 0.55 µM, an IC50 [10] of 0.726 µM and an IC50 [22] of 0.46 µM. It also gave an IC50 [12] of 0.93 µM, an IC50 [2] of 0.7 µM and an IC50 [25] of 0.794 µM.

In the case of `O=[N+]([O-])c1ccc2c(c1)C(c1ccccc1Cl)=Nc1c[nH]nc1N2`, the IC50 [3] is reported as 0.5 µM, the IC50 [1] is reported as 0.07 µM and the IC50 [4] is reported as 10 µM. The IC50 [2] was 6 µM.

In the case of `O=[N+]([O-])c1ccc2c(c1)C(c1ccccc1Cl)=Nc1c(n[nH]c1CCc1ccccc1)N2`, the IC50 [1] is reported as 5 µM and the IC50 [2] is reported as 15 µM.
